In PubChem BioAssay:
The list shows a part of the results. Unmarked numbers belong to inactive results. The source made the active and inactive calls.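 Rule for the calls, unless noted: active = mean activation over triplicate wells above the hit cutoff derived from the earlier primary screen (cut at about 11% in these data); inactive = the rest.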

Experiments:
[1] = test system: DAF-12 nuclear receptor (Heterodera glycines), GAL4-LBD fusion; test: hgDAF-12 GAL4 fusion reporter activation, retest – cell-based, luminescence, HEK293, GAL4-LBD fusion, confirmation (AID 743050); details: HEK293 GAL4-hgDAF12 luciferase reporter, agonist mode; at 6.8 µM; active compounds read high; percent of butyrate response;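 note: 0% = DMSO low control and 100% = 2 mM sodium butyrate high control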
[2] = target: Oxysterols receptor LXR-beta (Homo sapiens) (UniProt P55055); test: nonspecific reporter activation via LXR – cell-based, luminescence, HEK293, H. glycines campaign, counter-screen for hgDAF-12 agonist project, confirmation (AID 743051;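 active = mean activation of the triplicate above a set limit carried over from the primary screen, none filed active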); details: HEK293 Gal4-LXR luciferase reporter, 24 h; at 6.8 µM; active compounds read high
Method in brief: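 System: HEK293 cells with Gal4-LXR and tk-luc reporter. Compound dosing: single nominal test compound dose of 6.8 µM. Timing: 3 h cell plating, then 24 h compound exposure at 37 °C. Detection: One-Glo luminescence after 15 min. Read-out basis: percent activation relative to median DMSO and positive-control wells. Benchmarks: DMSO low control, 0.68% final.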

[3] = target: Galanin receptor type 2 (Homo sapiens) (UniProt O43603); test: blockers of human galanin receptor 2 – cell-based, confirmation (AID 866; in the data active = inhibition above about 27%;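 note: cells stimulated with galanin at about its EC80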); details: GALR2-expressing cells, antagonist mode, at 4 µM, active compounds read high
[4] = nonspecific BLA reporter inhibition – CHO NFAT-bla cells, FRET readout, counter-screen for GALR2 antagonist project, confirmation (AID 867;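 active = inhibition above the mean inhibition across tested compounds plus 3 SD, cut at about 27% in these data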;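 note: 0% = 500 nM thapsigargin stimulated wells and 100% = unstimulated BSA only wells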); details: beta-lactamase FRET, thapsigargin-stimulated, at 4.2 µM, active compounds read high

Chain of Galanin receptor type 2 (Homo sapiens) (O43603 whole entry, looked up): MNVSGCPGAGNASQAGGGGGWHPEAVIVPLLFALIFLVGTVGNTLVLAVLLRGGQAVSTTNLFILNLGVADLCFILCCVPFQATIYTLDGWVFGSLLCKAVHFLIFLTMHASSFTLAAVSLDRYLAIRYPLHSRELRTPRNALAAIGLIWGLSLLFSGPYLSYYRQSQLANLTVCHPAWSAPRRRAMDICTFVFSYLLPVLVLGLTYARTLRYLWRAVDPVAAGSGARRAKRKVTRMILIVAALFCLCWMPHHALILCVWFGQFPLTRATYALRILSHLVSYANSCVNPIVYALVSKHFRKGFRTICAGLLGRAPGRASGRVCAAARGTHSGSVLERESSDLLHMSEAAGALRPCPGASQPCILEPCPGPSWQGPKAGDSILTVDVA
Chain of Oxysterols receptor LXR-beta (Homo sapiens) (P55055 whole entry, looked up, the tested form may be a part): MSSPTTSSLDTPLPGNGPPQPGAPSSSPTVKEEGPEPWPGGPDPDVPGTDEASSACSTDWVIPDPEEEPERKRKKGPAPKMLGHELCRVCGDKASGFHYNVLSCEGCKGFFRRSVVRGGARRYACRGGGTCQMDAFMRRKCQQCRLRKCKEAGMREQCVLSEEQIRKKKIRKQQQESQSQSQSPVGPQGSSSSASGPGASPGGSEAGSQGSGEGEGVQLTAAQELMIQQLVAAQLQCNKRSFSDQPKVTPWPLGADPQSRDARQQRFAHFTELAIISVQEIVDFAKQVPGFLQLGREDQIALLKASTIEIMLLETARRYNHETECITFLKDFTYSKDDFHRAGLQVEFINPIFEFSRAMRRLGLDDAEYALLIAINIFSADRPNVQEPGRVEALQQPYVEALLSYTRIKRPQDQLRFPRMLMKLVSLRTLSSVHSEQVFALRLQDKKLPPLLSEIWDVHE

SMILES | activation [1] | activation [2] [%] | inhibition [3] | inhibition [4]
O=C(Nn1c(SCc2ccc([N+](=O)[O-])cc2)nc2ccccc2c1=O)c1ccc(F)cc1 | 11% (active) | 0.57 |  | 
O=C(CSC(=S)N1CCCCC1)c1c(F)cccc1F | 13.4% (active) | 0.64 |  | 
CC(C)c1cc(C(N)=O)c(NC(=O)c2cccc(COc3ccc(Br)cc3)c2)s1 | 14% (active) | 0.51 |  | 
Cc1cnc(C(=O)N2CCCC(C(=O)c3ccc(C(F)(F)F)cc3)C2)cn1 (configuration not stated) | 4.5% | 0.17 |  | 
O=C(Nc1ccc(C2CC2(Cl)Cl)cc1)c1cccc([N+](=O)[O-])c1 (configuration not stated) | 15.2% (active) | 0.56 |  | 
CC(C)(C)c1ccc(/C=C/C(=O)Nc2ncccn2)cc1 | 14.8% (active) | 0.79 |  | 
CC(C)C(=O)Nc1cccc(C(=O)Nc2ccc3c(c2)OCO3)c1 | 14.1% (active) | 0.72 |  | 
O=C(c1cnn2ccccc12)N1CCc2ccccc21 | 13.2% (active) | 0.43 |  | 
c1ccc(CN=C2Nc3ccccc3CS2)nc1 | 12.9% (active) | 0.55 |  | 
O=C(NCCCN1CCOCC1)c1cc(-c2ccccc2F)no1 | 11.6% (active) | 0.17 |  | 
CC(C)(C)c1csc(NC2=NS(=O)(=O)c3ccccc32)n1 | 15.4% (active) | 0.75 |  | 
O=C(Nc1ccc(Cl)c(Cl)c1)c1ccccc1NC(=O)C1CC=CCC1C(=O)O (configuration not stated) | 10.2% | 0.27 |  | 
C/C(=N\NC(=O)OC(C)(C)C)c1ccc[nH]1 | 13.8% (active) | 0.45 |  | 
COc1ccc(NC(=O)Nc2ccc3nsnc3c2)cc1 | 13.8% (active) | 0.54 |  | 
O=C(NCCOc1ccccc1)c1ccccc1F | 12.7% (active) | 0.64 |  | 
O=C(NC1CCCC1)c1cc(-c2ccccc2)on1 | 37.1% (active) | 0.75 |  | 
Cc1cnc(NC(=O)c2ccccn2)s1 | 15.6% (active) | 0.63 |  | 
O=C(Nc1ccccc1)c1ccc2c(c1)OCCCO2 | 19.7% (active) | 1.02 |  | 
COC(=O)c1sc(NC(=O)c2ccc(OC)cc2OC)nc1C | 7.02% | 1.05 |  | 
Cc1cccc(NC(=O)/C=C/c2ccc3c(c2)OCO3)n1 | 18.1% (active) | 0.84 |  | 
Cn1c(-c2ccc(C(=O)c3ccccc3)s2)nc2ccccc21 | 17.6% (active) | 0.88 |  | 

SMILES | activation [1] | activation [2] [%] | inhibition [3] | inhibition [4]
Oc1cccc2cc(-c3ccncc3)cnc12 | 5.92% | 0.18 |  | 
CC(=O)c1cc(C#N)c(SCC(=O)C(C)(C)C)nc1C | 14.8% (active) | 0.48 |  | 
Cc1cccc(NC(=S)NC(=O)c2ccc(Br)o2)c1 | 11.1% (active) | 0.48 |  | 
COc1ccc(-c2cn3ccsc3n2)cc1 | 16.3% (active) | 0.84 |  | 
O=C(Nc1ncccc1O)c1ccc(S(=O)(=O)N2CCCC2)cc1 | 14.2% (active) | 0.03 |  | 
c1ccc(-c2nnc(SCc3nc4ccccc4[nH]3)o2)cc1 |  |  | 13.7% | 5.82%
COCC(C)NC(=O)c1ccc(Cl)c(Cl)c1 (configuration not stated) |  |  | 10.6% | 4.96%
FC(F)(F)c1cnc(Oc2ccccc2-c2nnc(-c3ccc(Cl)cc3)o2)c(Cl)c1 |  |  | 3.44% | 8.76%
CC(=O)Nc1ccc(-c2nc3ccccc3o2)cc1 | 17% (active) | 0.95 |  | 
Cc1ccn(-c2cccc(-n3ccc(C)n3)n2)n1 | 15.2% (active) | 0.61 |  | 
COc1ccc(Nc2ccc3ccccc3c2)cc1 | 13% (active) | 0.53 |  | 
COc1ccc(NC(=O)c2ccc(OC)cc2)cc1 | 15.9% (active) | 0.75 |  | 
CCOc1ccc(OCc2cccc(C(=O)N(CC)CC)c2)cc1 | 19.5% (active) | 0.78 |  | 
O=C(Nc1ccc2ccccc2c1[N+](=O)[O-])c1ccccc1 | 17.7% (active) | 0.89 |  | 
O=C(/C=C/Sc1ncn[nH]1)c1ccc(Cl)cc1 |  |  | 50.7% (active) | 17%
Cc1ccsc1C(=O)N/N=C/c1ccc([N+](=O)[O-])cc1 | 15.8% (active) | 0.59 |  | 
CC(=O)c1ccccc1NC(=O)COC(=O)C1COc2ccccc2O1 (configuration not stated) | -0.02% | 0.04 |  | 
CC(/C=N/NC(=O)c1cc(-c2ccc3ccccc3c2)n[nH]1)=C\c1ccco1 | 1.68% | 0.14 |  | 
Fc1ccc2[nH]c3c(N4CCN(Cc5ccc6c(c5)OCO6)CC4)ncnc3c2c1 |  |  | 50.2% (active) | 24.3%
CC(C)n1c(=O)[nH]c2cc(C(=O)Nc3ccccc3)ccc21 | 5.08% | 0.17 |  | 
O=C(CNC(=O)OCc1ccccc1)Oc1cc2oc(=O)cc(-c3ccccc3)c2cc1Cl |  |  | 33.2% (active) | 37% (active)

SMILES | activation [1] | activation [2] [%] | inhibition [3] | inhibition [4]
COc1ccc(CNC(=O)COc2ccccc2C(=O)c2cnn(-c3ccccc3)c2)cc1OC | 10.3% | 0.65 |  | 
COc1ccc(C(=O)O/N=C(\N)c2ccccn2)cc1[N+](=O)[O-] | 15% (active) | 0.59 |  | 
Clc1ccc2nc(CSc3ccccc3)cn2c1 | 13.2% (active) | 0.71 |  | 
O=[N+]([O-])c1ccc2c(c1)Nc1nc3ccccc3nc1N2 | 25.8% (active) | 1.35 |  | 
COC(=O)N/N=C/c1cn(CCCOc2ccc(C)cc2)c2ccccc12 | 6.55% | 0.17 |  | 
O=C(NCCOc1ccccc1)c1ccccc1 | 13.3% (active) | 0.69 |  | 
O=C(NN=Cc1ccc2c(c1)CCC2)c1ccccc1O | 10.4% | 0.3 |  | 
S=C(c1ccc(-c2ccccc2)o1)N1CCCCC1 | 16.1% (active) | 0.73 |  | 
Cc1ccc(C(=O)NNc2ncnc3ccccc23)cc1 | 9.47% | 0.43 |  | 
O=C(NCCc1c[nH]c2ccccc12)c1cc2ccccc2oc1=O | 13.4% (active) | 0.56 |  | 
COc1ccc(/C=C/C(=O)Nc2ccc(C34CC5CC(CC(O)(C5)C3)C4)cc2)cc1OC |  |  | 43.6% (active) | 21.4%
Cc1cc(-c2n[nH]c(=S)n2/N=C/C(Br)=C/c2ccccc2)n[nH]1 |  |  | 44.1% (active) | 20.9%
O=C(NNC(=O)c1ccc(Cl)cc1Cl)c1cccs1 | 9.02% | 0.37 |  | 
Cc1ccccc1Nc1nc(-c2cccnc2)cs1 | 16.4% (active) | 0.7 |  | 
N#CC1(Nc2ccc(-c3ccc(Cl)cc3)cc2)CCCC1 | 8.29% | 0.34 |  | 
COc1cccc(/C=C/C(=O)Nc2ccc3c(c2)OCCO3)c1 | 12.4% (active) | 0.69 |  | 
COc1ccc(C)cc1NC(=O)c1[nH]c(C)c(C(C)=O)c1C |  |  | 22.8% | 4.72%
Brc1ccc(C2CC(c3ccccc3)=Nc3ccccc3N2)cc1 (configuration not stated) | 17.4% (active) | 0.65 |  | 
Fc1ccccc1-c1cc2cc3c(cc2cn1)OCO3 | 18.4% (active) | 0.79 |  | 
